Measured values of several laboratories.
Protocols differ between the studies behind these lines.
Effect on: metabolic stability

SMILES	test system	conditions	half-life
CN1CCCCC1Cn1cc(C(=O)c2cc([N+](=O)[O-])ccc2I)c2ccccc21 (racemic)	human, liver microsomes		5.9 min
CCCCCn1nc(C(=O)Nc2cccc3ccccc23)c2ccccc21	male human, liver microsomes	1 µM, pH 7.4	1.7 min
O=c1c2ccccc2sn1Cc1ccc(Cl)cc1	human, liver microsomes		300 min
NCCc1c[nH]c2ccc(O)cc12	human, hepatocytes	5 µM	33 min
N=c1c2c(-c3ccccc3)c(-c3ccccc3)n(Cc3ccccc3)c2ncn1[C@H]1CC[C@H](O)CC1	human, liver S9	1 µM	> 120 min
CCCCCCCCCCCCCCCCCCCCOP(=O)(O)CO[C@H](C)Cn1cnc2c(N)ncnc21.N	human, liver microsomes	3 µM, 30 min, pH 7.4	49 min
CN(C)CCc1c[nH]c2ccccc12	human, hepatocytes	0.6 µM	98.9 min
C=C1NC(=O)[C@H](C)N(O)C(=O)[C@H]([C@@H](O)C(N)=O)N(C)C(=O)[C@H](C)OC(=O)[C@@H]2C[C@H](C)CN2C1=O	human, liver microsomes		> 120 min
C#Cc1ccc2c(c1)C(c1ccccn1)=NCc1c(-c3cnco3)ncn1-2	human, liver microsomes		1500 min
O=C(c1cc(-n2sc3ncccc3c2=O)ccc1Cl)N1CCOCC1	human, liver microsomes		> 120 min
C[C@]12CC[C@H]3[C@@H](CCC4=CC(=O)CC[C@@]43C)[C@@H]1CC[C@@H]2O	human, liver microsomes	1 µM	14.9 min
Cc1cnc(Nc2ccc(C(=O)NC3CCN(C(=O)COCCOCCOCC(=O)N4CCC(NC(=O)c5ccc(Nc6ncc(C)c(Nc7ccc(Cl)c(NS(=O)(=O)C(C)(C)C)c7)n6)cc5F)CC4)CC3)c(F)c2)nc1Nc1ccc(Cl)c(NS(=O)(=O)C(C)(C)C)c1	human, liver microsomes		3.6 min
CCCCCn1cc(C(=O)Nc2cccc3ccccc23)c2ccccc21	male human, liver microsomes	1 µM, pH 7.4	2.3 min
Cc1nc2c(=O)n(C)c(=O)nc-2n(C)n1	human, liver microsomes		> 186 min
CC(C)NCC(O)COc1cccc2ccccc12 (stereo not shown)	human, liver microsomes	2 µM	> 40 min
Cc1cc(C)nc(Nc2ncc(C(=O)NCCc3c(C)[nH]c4ccccc34)cn2)c1	human, liver microsomes	1 µM	28 min
